zfTRPN1 agonist = zebrafish TRPN1 channel agonists, primary screen, cell-based, HEK293, calcium fluorescence. activation, % at 3 µM. transient receptor potential cation channel N1 (TRPN1/NompC), Danio rerio. HEK293 zebrafish TRPN1-YFP, Fluo-8 calcium fluorescence; 100% = response to 87 µM carbachol. hit rate 0.18% among 220,000;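 active means activation above its plate's cutoff, the mean activation of test wells on that plate plus 3 SD, cut at about 19% in these data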;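 further: 0% = DMSO alone and 100% = 87 µM carbachol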
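System: zebrafish TRPN1-YFP in HEK293 cells / Dosing: 3 µM single point / Timing: dye loading 1 h at 37 °C, then 30 min room temperature / Signal: Fluo-8 calcium fluorescence, excitation 470-495 nm, emission 515-575 nm / Read-out basis: percent activation from peak over basal fluorescence ratio, control-normalized / Control set: high carbachol 87 µM, low DMSO alone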
CRFBP-R2 block = antagonists of CRF-BP/CRF-R2 complex, primary screen, cell-based, HEK293, calcium dye fluorescence, uHTS. inhibition, % at 11.8 µM. CRF-induced calcium fluorescence. hit rate 0.59% among 350,000;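 active means inhibition of the ligand-induced calcium signal above about 50% at the single tested concentration, limit read from the data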
CRFR2-BP ag = agonists of CRF-BP/CRF-R2 complex, primary screen, cell-based, HEK293, calcium dye fluorescence, uHTS; calcium dye fluorescence (FLIPR); percent of saturating CRF peptide response; activation, % at 13.2 µM; hit rate 0.46% among 350,000;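 active means activation of at least 50%, plus an integration ratio under a set limit after plate pattern correction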;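 further: plate controls were neutral control wells without compound for no effect and CRF at EC100 for full effect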
TRPML3 agonist = human TRPML3 channel agonists, primary screen, cell-based, HEK293 TRPML3-YFP, Fluo-8 calcium fluorescence, 3 µM. Mucolipin-3 (Homo sapiens), Q8TDD5. 100% = the carbachol control signal. activation, % at 3 µM. hit rate 0.29% among 220,000. AID 1448, 2008;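 active means activation above its plate's cutoff, the mean activation of the plate's test wells plus 3 SD, cut at about 12% in these data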;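 further: 0% = DMSO only wells and 100% = carbachol wells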
Target sequence (Q8TDD5 whole entry, looked up): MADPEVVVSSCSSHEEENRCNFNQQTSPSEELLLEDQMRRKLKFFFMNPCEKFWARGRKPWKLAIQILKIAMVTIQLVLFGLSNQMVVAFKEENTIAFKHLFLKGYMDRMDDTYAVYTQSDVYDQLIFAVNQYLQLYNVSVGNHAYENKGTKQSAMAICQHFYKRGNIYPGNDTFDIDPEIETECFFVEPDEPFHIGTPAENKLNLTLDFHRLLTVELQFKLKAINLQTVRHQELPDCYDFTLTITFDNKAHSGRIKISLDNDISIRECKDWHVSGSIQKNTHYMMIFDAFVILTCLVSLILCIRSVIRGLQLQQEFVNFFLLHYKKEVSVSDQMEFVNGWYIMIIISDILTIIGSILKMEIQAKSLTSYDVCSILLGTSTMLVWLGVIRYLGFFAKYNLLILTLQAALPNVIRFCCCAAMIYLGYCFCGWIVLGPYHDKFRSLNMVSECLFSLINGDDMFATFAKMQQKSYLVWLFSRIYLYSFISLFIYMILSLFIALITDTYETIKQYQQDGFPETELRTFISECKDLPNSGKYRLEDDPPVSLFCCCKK
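system = HEK293 cells stably carrying human TRPML3-YFP | doses = one concentration, 3 µM nominal, 0.3% DMSO | timing = dye loading 1 h 37 °C then 30 min ambient, 125 s read | detection = Fluo-8 calcium dye fluorescence, ex 470-495, em 515-575 nm | benchmarks = high control carbachol 87 µM, low control DMSO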
* marks the source's active call; other numbers are inactive results; x = no result given. The list is not random: actives were taken first. Their share in the collection is about 1.2%.

SMILES	zfTRPN1 agonist	CRFBP-R2 block	CRFR2-BP ag	TRPML3 agonist
CCOC(=O)c1nnc(-c2ccccc2)nc1N1CC(C)OC(C)C1 (stereo not given)	-0.4	55.9*	-0.7	0.6
CC1=C(C(=O)OC(C)C)C(c2cccs2)N2C(=O)C(C)SC2=N1 (stereo not given)	-1.7	50.3*	0.9	-0.9
Cc1cc2oc(=O)cc(CN3CCN(Cc4ccccc4)CC3)c2cc1O	x	6.4	-2.2	x
CCC1(C)Cc2c(sc(NC(=S)NC(=O)c3ccccc3)c2C#N)CO1 (stereo not given)	0.7	-63.1	1.0	1.2
Cc1ccc(/C=C2\Oc3c(ccc(O)c3CN3CCN(CCO)CC3)C2=O)cc1	0.2	-16.2	86.0*	0.9
Cc1onc(-c2ccccc2Cl)c1C(=O)Nc1ccc(N2CCOCC2)cc1	0.7	-11.5	-0.4	-0.3
COc1ccc(N2CCN(C(=O)CCS(=O)(=O)c3ccc4c(c3)NC(=O)CO4)CC2)cc1	x	56.0*	-2.4	x
Cc1cccc(-n2c(N)c(-c3nc4ccccc4n3C)c3nc4ccccc4nc32)c1	0.7	-103.1	37.4	1.1
Cc1c(Cl)cccc1NS(=O)(=O)c1cn(C)c(=O)n(C)c1=O	x	7.5	-3.7	x
CSc1ncc2ncn(C3OC(CO)C(O)C3O)c2n1 (stereo not given)	0.1	14.3	1.2	0.8
CCn1c(C)nc2cc(C(=O)NN=Cc3ccc([N+](=O)[O-])cc3)ccc21	x	72.9*	1.8	x
CCOc1ccccc1NC(=O)CNC(=O)Cc1ccccc1	0.3	52.4*	-0.4	0.1
Cc1sc(NC(=O)/C=C/C(=O)O)c(C(N)=O)c1-c1ccc(C(C)(C)C)cc1	-1.2	20.6	0.2	0.6
COc1ccc(S(=O)(=O)N2CCC(C(=O)N[C@@H](C)C(=O)NCc3ccc(F)cc3)CC2)cc1	x	0.7	-1.7	x
Cn1c(N)c(C(=O)COC(=O)CNS(=O)(=O)c2ccc(Cl)c(Cl)c2)c(=O)n(C)c1=O	1.2	64.5*	-1.7	0.1
CCN(CC)c1ccc2c(-c3ccc(S(=O)(=O)O)cc3S(=O)(=O)[O-])c3ccc(=[N+](CC)CC)cc-3oc2c1	x	-32.6	55.2*	x
CC(Nc1ccc(Br)cc1)C(=O)Nc1cccc(S(=O)(=O)N2CCOCC2)c1 (stereo not given)	x	89.8*	1.6	x
CCc1nnc(NC(=O)CCC(=O)Nc2ccccc2)s1	-1.8	16.3	-0.6	0.0
COc1ccc(CCNC(=O)/C(=C/c2cccnc2)NC(=O)c2ccccc2)cc1	-0.1	5.2	0.8	0.3
CCOc1ccc(S(N)(=O)=O)cc1-c1nc2c(C(C)(C)C)nn(C)c2c(=O)[nH]1	-0.7	10.4	-2.2	-1.1
O=C(C(c1ccccc1)c1ccccc1)N1CCN(CCN2C(=O)c3cccc4cccc(c34)C2=O)CC1	-0.1	52.4*	-1.6	0.0
COc1ccc(-c2ccc3c(N)c(C(=O)c4ccc(OC)c(OC)c4)sc3n2)cc1	0.5	9.2	4.4	1.2
FC(F)(F)c1nnc2sc(-c3cccs3)nn12	-1.2	52.0*	-0.8	0.3
Cc1ccc(NS(=O)(=O)c2ccc(C(=O)N3CCCC(C(F)(F)F)C3)cc2)cc1 (stereo not given)	x	-27.6	70.8*	x
COc1ccc(S(=O)(=O)N2CCCC(C(=O)NCc3ccncc3)C2)cc1 (stereo not given)	0.8	55.8*	-3.2	0.6
Cc1cccc(/C=C2\CCC(C3CCCC3)C2=O)c1 (stereo not given)	3.2	-119.3	1.7	0.2
COc1ccc(/C=C\C(=O)O[C@@H]2C(O)C(O[C@@H]3OC(C)[C@H](O[C@@H]4OCC(O[C@H]5O[C@H](CO)[C@@H](O)C(O)C5O)C(O)C4O)C(O)C3O)[C@H](OC(=O)[C@]34CCC(C)(C)C[C@@H]3C3=CCC5[C@@]6(C)CC(O)C(O[C@@H]7OC(CO)C(O)[C@H](O)[C@H]7O)[C@@](C)(C(=O)O)C6CC[C@@]5(C)[C@]3(CO)CC4)O[C@H]2C)cc1 (stereo not given in full)	x	-49.4	132.4*	x
CCC(c1nnc(SCC(=O)Nc2c(F)cccc2F)n1Cc1ccccc1)N(C)C (stereo not given)	x	60.0*	-2.7	x
COc1ccc(Cn2c(C3CCCCC3)nc3c(c(=O)c4ccccc4n3C)c2=O)cc1	0.0	-22.2	-1.2	-0.3
COc1ccc(NC(=O)CCCC2CCCCC2)cc1S(=O)(=O)N1CCCCC1	-0.8	64.4*	-1.9	0.7
